pIC50: −log10 of the molar value.
Key:
[1] = molecular target: T1, FLAT-expressing Hek293 cells (Rattus norvegicus, UniProt P97612, DEL9-76); experiment: [3H]-anandamide accumulation in FLAT-expressing Hek293 cells; type: cell-based
T1 sequence (P97612 with tags, fused parts or gaps DEL9-76): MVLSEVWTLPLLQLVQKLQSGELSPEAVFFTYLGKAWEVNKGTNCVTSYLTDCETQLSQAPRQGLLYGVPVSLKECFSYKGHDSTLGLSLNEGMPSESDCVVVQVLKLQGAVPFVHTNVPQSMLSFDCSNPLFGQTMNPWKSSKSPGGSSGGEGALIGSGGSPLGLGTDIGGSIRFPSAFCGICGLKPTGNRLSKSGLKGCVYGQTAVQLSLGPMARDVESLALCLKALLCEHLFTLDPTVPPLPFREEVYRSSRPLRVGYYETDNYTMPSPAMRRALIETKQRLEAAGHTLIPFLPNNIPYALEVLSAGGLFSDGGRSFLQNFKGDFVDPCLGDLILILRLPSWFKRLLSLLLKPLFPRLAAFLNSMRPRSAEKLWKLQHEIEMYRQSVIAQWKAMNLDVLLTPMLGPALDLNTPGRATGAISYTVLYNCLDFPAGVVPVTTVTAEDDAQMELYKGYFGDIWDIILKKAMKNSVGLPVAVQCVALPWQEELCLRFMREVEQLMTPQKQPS

[2] = test system: formalin-induced nocifensive behavior; experiment: Formalin-induced pain behavior in mice; type: in vivo, mouse; conditions: formalin test, antagonist 1 mg-kg^-1, i.p.
Outline: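 Mice get intraplantar 5% formalin (20 μL). Nocifensive behaviour is scored in phase I (0–5 min) and phase II (5–45 min). Test compound is given i.p. at 0.01–1 mg-kg−1. In the antagonism arm, CB1, CB2 and TRPV-1 antagonists are each given at 1 mg-kg−1 i.p. Six mice per group; mean±SEM; two-way ANOVA with Bonferroni versus vehicle-injected controls.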

Compound | effect on [3H]-anandamide accumulation ([1]; FLAT-expressing Hek293 cells) | effect of antagonist on antinociceptive actions of systemic ARN272 [2] | further results
CCCCC/C=C\C/C=C\C/C=C\C/C=C\CCCC(=O)NCc1ccoc1 [UCM707] | prevented |  | 
CCCCCC=CCC=CCC=CCC=CCCCC(=O)Nc1ccc(O)cc1 [AM404, N-(4-hydroxyphenyl)-eicosa-5,8,11,14-tetraenamide] |  |  | pIC50 [1]: 5.40
CCCCC/C=C\C/C=C\C/C=C\C/C=C\CCCC(=O)NCCO [anandamide, N-arachidonoylethanolamine] |  |  | effect on [3H]-anandamide accumulation ([1]; non-radioactive anandamide 100 μM): prevented
Cc1c(C(=O)NN2CCCCC2)nn(-c2ccc(Cl)cc2Cl)c1-c1ccc(I)cc1 [AM251] |  | suppressed | 
CC(C)(C)c1ccc(/C=C/C(=O)Nc2ccc3c(c2)OCCO3)cc1 [AMG9810] |  | ineffective | 
CCCCC/C=C\C/C=C\C/C=C\C/C=C\CCCC(=O)Nc1ccc(O)cc1C [VDM11] | prevented |  | 
COc1ccc(C(=O)c2c(C)n(CCN3CCOCC3)c3cc(I)ccc23)cc1 [AM630] |  | ineffective | 
CCCCCCCC/C=C\CCCCCCCC(=O)N[C@H](CO)Cc1ccc(O)cc1 [OMDM-1] | prevented |  | 
